HIF act: HIF pathway transcriptional activation | 300,000 compounds, 0.32% hits | activation, % at 7.5 µM (by protocol) | U2OS HRE-luciferase reporter, luminescence; normalized: DMSO 0%, desferrioxamine 100% | AID 1910;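 active = mean activation of at least 10% of the iron chelator positive control signal, with at least half of replicates also reaching 10%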
LMP1 NFkB inh: reduces LMP1-driven NF-kappaB luciferase signal; AID 504558; LMP1-induced NF-kappaB luciferase reporter cells, luminescence; inhibition, % at 12.5 µM; 350,000 compounds, 0.69% hits; in the data active = inhibition above about 41%
NR2E3 ag-1: agonists of human nuclear receptor NR2E3; GST-NR2E3/biotin-RetCOR TR-FRET, 1536-well; inhibition of corepressor binding, % at 4.78 µM; 320,000 compounds, 0.12% hits;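 active = percent inhibition above the cutoff of mean plus 3 SD of all tested compounds, set per screening campaign, cut at about 20% in these data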
Target sequence (Q9Y5X4 whole entry, looked up): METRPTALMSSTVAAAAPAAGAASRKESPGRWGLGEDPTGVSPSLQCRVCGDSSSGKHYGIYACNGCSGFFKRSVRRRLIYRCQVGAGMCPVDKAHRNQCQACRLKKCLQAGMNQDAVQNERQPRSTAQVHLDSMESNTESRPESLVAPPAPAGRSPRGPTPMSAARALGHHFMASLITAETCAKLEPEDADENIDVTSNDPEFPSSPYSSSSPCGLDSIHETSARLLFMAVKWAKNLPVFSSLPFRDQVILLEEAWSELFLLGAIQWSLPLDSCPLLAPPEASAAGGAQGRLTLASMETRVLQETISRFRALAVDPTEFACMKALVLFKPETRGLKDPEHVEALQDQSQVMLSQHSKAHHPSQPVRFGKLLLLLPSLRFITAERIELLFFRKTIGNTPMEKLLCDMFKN
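Format: 1536-well format; test system: GST-NR2E3 and biotin-RetCOR proteins; read-out basis: percent inhibition of TR-FRET ratio; timing: 5 h incubation at 4 °C; detection: time-resolved FRET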
TROY NFkB inh: blocks TROY-dependent signaling in reporter cells; Q293 LMP1-TROYcd NF-kB luciferase reporter, 4 h; inhibition, % at 10 µM; 360,000 compounds, 0.98% hits;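 active = compounds whose plate-normalised and pattern-corrected inhibition of the luciferase reporter signal at the single screening dose is 50% or more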
NR2E3 ag-2: activates human NR2E3 receptor | 360,000 compounds, 0.35% hits | Q9Y5X4 | inhibition of corepressor binding, % at 3.98 µM | CHO-S Gal4-NCOR/VP16-NR2E3 two-hybrid, luciferase | AID 602229;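 active = inhibition above the mean of all tested compounds plus 3 SD, cut at about 70% in these data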;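 note: higher means lower luciferase signal from less NR2E3 corepressor binding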
NR2E3 ag confirm-1: confirmation of human NR2E3 nuclear receptor agonists; shares compounds with NR2E3 ag-1; cell-free NR2E3 corepressor release, TR-FRET, 5 h; activation (reported as inhibition), % at 3.98 µM; 360 compounds, 39% hits; AID 2379; in the data active = activation above about 20%
PPARg-NCOR2 ctr: counter-screen for NR2E3 agonists: human PPARgamma-NCOR2 interaction agonists. shares compounds with NR2E3 ag-1. TR-FRET PPARg-NCOR2 coregulator interaction, biochemical. inhibition, % at 3.98 µM. 360 compounds, 45% hits. AID 504787; in the data active = inhibition above about 20%
NR2E3 ag confirm-2: NR2E3 agonism confirmed in two-hybrid assay. 2,300 compounds, 51% hits. shares compounds with NR2E3 ag-2. inhibition, % at 3.98 µM. CHO-S mammalian two-hybrid NR2E3-NCOR, luciferase luminescence;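 active = average inhibition above a cutoff equal to the mean inhibition of all tested compounds plus one SD, cut at about 70% in these data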
GAL4-VP16 luc: reduces GAL4-VP16 reporter signal in NR2E3 counterscreen. shares compounds with NR2E3 ag-2. CHO-S GAL4-VP16 luciferase reporter, luminescence. inhibition, % at 3.98 µM. 2,300 compounds, 29% hits;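 active = mean inhibition above a cutoff equal to the average over all tested compounds plus one standard deviation, cut at about 70% in these data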;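 note: luciferase from a UAS reporter driven by GAL4-VP16 transactivation; higher means less reporter light so more repression of VP16 activity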
Each line names hits and unclear results; the compound was inactive in the other large screens (follow-up assays come after a bar, where shown). Rows were chosen to be rich in hits. Some 2% of all compounds tested hit in one or more screens of this group.

c1ccc(Nc2nc(NCc3ccco3)c3ccccc3n2)cc1	none
CC(C)(C)c1ccc(-n2ncc3c2CCCC3NC(=O)CCN2CCCCC2=O)cc1 (stereo not drawn)	none | NR2E3 ag confirm-2 inactive | GAL4-VP16 luc inactive
Cc1ccc(N2CC(C(=O)Nc3nccs3)CC2=O)cc1Cl (stereo not drawn)	none | NR2E3 ag confirm-2 inactive | GAL4-VP16 luc inactive
CC(C)N1CCCC(C)(C(=O)Nc2nccc3ccccc23)C1 (stereo not drawn)	none (no result: HIF act, LMP1 NFkB inh, NR2E3 ag-1)
Nc1nonc1C(=O)NCCNCc1cc(Br)ccc1OCc1ccccc1F	none | NR2E3 ag confirm-2 inactive | GAL4-VP16 luc inactive
Cc1ccc(S(=O)(=O)Nc2ccc3cc([N+](=O)[O-])ccc3c2[N+](=O)[O-])cc1	NR2E3 ag-2 101 (no result: HIF act, NR2E3 ag-1) | NR2E3 ag confirm-2 100 | GAL4-VP16 luc 91
C=CCNC(=O)c1ccc(-n2cccc2)cc1	none
CCCNC(=O)Nc1nc(C(N)c2ccc(OC)cc2)cs1 (stereo not drawn)	none (no result: HIF act, LMP1 NFkB inh, NR2E3 ag-1)
COc1ccc(OC)c(-c2cc(C(=O)Nc3c(C)n(C)n(-c4ccccc4)c3=O)no2)c1	none | NR2E3 ag confirm-2 inactive | GAL4-VP16 luc inactive
Cc1onc(-c2c(F)cccc2Cl)c1C(=O)Nc1nnc(C(F)(F)F)s1	NR2E3 ag-1 23, NR2E3 ag-2 92 | NR2E3 ag confirm-1 20 | PPARg-NCOR2 ctr inactive | NR2E3 ag confirm-2 96 | GAL4-VP16 luc 77
COc1ccc(-n2c(=S)[nH]c3c(oc4ccccc43)c2=O)cc1	NR2E3 ag-1 53 | NR2E3 ag confirm-1 39 | PPARg-NCOR2 ctr 38
O=C(NCCCNC(=O)c1cccnc1)c1ccc(Cl)cc1	none
N#C/C(=N\Nc1ccc(Cl)cc1)C(=N)N1CCCCC1	none
O=c1[nH]c2ccc(S(=O)(=O)N3CCN(c4ccccc4F)CC3)cc2s1	none | NR2E3 ag confirm-2 inactive | GAL4-VP16 luc inactive
COc1ccc(-n2ncc3c2CC(C)(C)CC3NC(=O)CN2CCOC2=O)cc1 (stereo not drawn)	none (no result: NR2E3 ag-1)
Cc1nc2ccc(NS(=O)(=O)c3ccc(Br)cc3)cc2s1	NR2E3 ag-2 85 (no result: HIF act) | NR2E3 ag confirm-2 97 | GAL4-VP16 luc 76
Cc1[nH]oc(=O)c1N=Nc1ccccc1	NR2E3 ag-2 75 | NR2E3 ag confirm-2 inactive | GAL4-VP16 luc inactive
O=C(NC1CCCCC1)c1cccc2c(-c3ccc(F)c(F)c3)coc12	none (no result: HIF act, LMP1 NFkB inh, NR2E3 ag-1)
Cc1ccc(S(=O)(=O)N2CCOCC2)cc1C(=O)Nc1ccc(N2CCCCCC2)cc1	none (no result: HIF act, NR2E3 ag-1) | NR2E3 ag confirm-2 inactive | GAL4-VP16 luc inactive
CC(=O)N/C(=N/c1nc(C)cc(C)n1)Nc1ccc(NC(C)=O)cc1	none
Cc1ccc(C2/C(=C(/O)c3cnn(-c4ccccc4)c3C)C(=O)C(=O)N2CCCN2CCOCC2)o1 (stereo not drawn)	none (no result: LMP1 NFkB inh, TROY NFkB inh, NR2E3 ag-2)
COc1ccc(Cn2cc(CN(C)C3CN(Cc4cn(Cc5ccc(OC)cc5)nn4)S(=O)(=O)C3)nn2)cc1 (stereo not drawn)	none (no result: HIF act, LMP1 NFkB inh, NR2E3 ag-1)
CCc1cccc2sc(N3CCN(C(=O)c4ccc([N+](=O)[O-])o4)CC3)nc12	NR2E3 ag-2 90 | NR2E3 ag confirm-2 76 | GAL4-VP16 luc inactive
COc1ccc(C(=O)NNC(=O)C(Cc2ccc(O)cc2)NC(=O)c2ccccc2NC(=O)c2ccc(OC)cc2)cc1 (stereo not drawn)	NR2E3 ag-1 40 | NR2E3 ag confirm-1 22 | PPARg-NCOR2 ctr inactive
COc1ccc(C(c2c(C)[nH]n(-c3ccccc3)c2=O)c2c(C)[nH]n(-c3ccccc3)c2=O)cc1OC	NR2E3 ag-1 30 | NR2E3 ag confirm-1 inactive | PPARg-NCOR2 ctr 39
COCCN1CCN(C(=O)c2ccc3nc(Cc4ccc(OC)c(OC)c4)oc3c2)CC1	none | NR2E3 ag confirm-2 inactive | GAL4-VP16 luc inactive
Cc1ccc(C(=O)Nc2nc(-c3ccccn3)cs2)s1	none (no result: HIF act) | NR2E3 ag confirm-2 inactive | GAL4-VP16 luc inactive
CCN(CC(=O)Nc1c(F)cccc1F)C(=O)C1CCN(c2ncnc3sc(C)c(C)c23)CC1	none
CCCCN1C(=O)NC2NC(=O)NC21 (stereo not drawn)	NR2E3 ag-1 37 | NR2E3 ag confirm-1 inactive | PPARg-NCOR2 ctr inactive
CC(C)Cc1nnc(NC(=O)CCC(=O)NC2CC2)s1	none
COc1cc(/C=C2/C(=O)N(c3ccc([N+](=O)[O-])cc3)N=C2N2CCOCC2)ccc1O	NR2E3 ag-1 29 | NR2E3 ag confirm-1 inactive | PPARg-NCOR2 ctr 48
Cc1cccc(-c2cc3c(N=O)c4ccccc4c-3n[nH]2)c1	none
N#Cc1ccc(Cl)cc1NC(=O)COC(=O)c1ccc2c(c1)OCCO2	NR2E3 ag-1 36 | NR2E3 ag confirm-1 39 | PPARg-NCOR2 ctr 41
COc1ccccc1CCC(=O)OCC(=O)Nc1c(Br)cc(C)cc1Br	none
O=C(O)c1ccc(S(=O)(=O)c2ccc([N+](=O)[O-])cc2[N+](=O)[O-])cc1	none
CNC(=S)NN=C(C)CCCC(C)=NNC(=S)NC	none (no result: HIF act, NR2E3 ag-1) | NR2E3 ag confirm-2 inactive | GAL4-VP16 luc inactive
COc1ccc(C=NNC(=S)NC23CC4CC(CC(C4)C2)C3)cc1OC	none (no result: HIF act, NR2E3 ag-1) | NR2E3 ag confirm-2 inactive | GAL4-VP16 luc inactive
O=C(Cn1c2c(c(-c3ccccc3Cl)cc1=O)CCC2)NCCCN1CCOCC1	none
COc1ccc(CN2CCNC(=O)C2CC(=O)N(C)Cc2nc(C)cs2)c(OC)c1 (stereo not drawn)	none
CCc1ccc(-c2nc(CSCC(=O)NC3CC3)c(C)o2)cc1	NR2E3 ag-2 111 | NR2E3 ag confirm-2 98 | GAL4-VP16 luc 97
N#CC1=C(N)SC(N)=C(C#N)C1c1c(Cl)cccc1Cl	NR2E3 ag-1 40 | NR2E3 ag confirm-1 inactive | PPARg-NCOR2 ctr 26
CCN(CC)S(=O)(=O)c1ccc(NC(=O)Nc2cccc(C(F)(F)F)c2)cc1	TROY NFkB inh 58 | NR2E3 ag confirm-2 75 | GAL4-VP16 luc inactive
COC(=O)Sc1nnc(-c2ccc(Br)cc2)o1	NR2E3 ag-1 27 (no result: LMP1 NFkB inh, TROY NFkB inh, NR2E3 ag-2) | NR2E3 ag confirm-1 22 | PPARg-NCOR2 ctr 35
Cc1cc(C)n2nc(SCc3cccc(S(=O)(=O)N(C)C)c3)nc2n1	none
CCOC(=O)[C@H]1[C@H]2COc3ccc(C)cc3[C@@H]2N2C(=O)CN(Cc3ccc(Cl)cc3)C(=O)[C@@]12C	none (no result: HIF act)
N#Cc1ccccc1NC(=O)COC(=O)CN1C(=O)C2CCCCC2C1=O (stereo not drawn)	none (no result: HIF act, NR2E3 ag-1)
CCOc1cc(S(=O)(=O)Nc2ccncc2)ccc1F	none
COc1ccc(Nc2c3ccccc3nc3ccccc23)cc1	none
OCC1OC(n2cnc3c(NCCc4ccccc4)ncnc32)C(O)C1O (stereo not drawn)	none
